Data on three compounds can be found in publication PMC9449982 (Molecular Pharmaceutics, 2022).

Converted amounts (≈) assume the structure as drawn. “And” between values parts separate entries of the source, which are not always exact repeats. Equal entries are not always repeated. Where two headings read alike, the source gives them in different places.

A short description of data set [1]: Particle size determination by dynamic light scattering. It counts as physicochemical.
The conditions of data set [2]: cited from earlier work.
Data set [3] is described as follows: Flux measurements, Franz diffusion cells. It counts as in vitro ADME.
For data set [4] the following is noted: cited from earlier work; for glass transition temperature (Tg) / Tg, dry: dry.
Data set [5] in a line: Amorphous solubility determination, ultracentrifugation. It counts as physicochemical. Particulars: phosphate buffer with HPMCAS, pH 6.5, aqueous buffer, kinetic from dmso stock. The method in brief:
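Test compound DMSO stock added to 50 mM pH 6.5 sodium phosphate buffer with 100 μg/mL predissolved HPMCAS, keeping organic solvent below 2% (v/v). Mixture stirred 15 min to form amorphous aggregates, then spun at 35,000 rpm for 30 min. Supernatant diluted 1:1 in mobile phase and quantified by isocratic C18 HPLC at 210 nm. At least triplicate.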

Data set [6] is described as follows: Wet glass transition temperature. It counts as physicochemical. Particulars: amorphous drug equilibrated at 97% relative humidity 48 h; DSC onset. The method in brief: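 Amorphous test compound powder was freshly prepared and vacuum-dried overnight at room temperature. Then 5–10 mg in open hermetic pans was held at 97% relative humidity (saturated potassium sulfate) for 48 h. Pans sealed; DSC run 0 to 90 °C at 10 °C/min. Onset glass transition taken as wet Tg. Triplicate.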
In general terms: Differential scanning calorimetry records heat flow against a reference as temperature is scanned.

In general, solubility refers to the concentration that dissolves in the medium under given conditions. `COC(=O)N[C@H](C(=O)N[C@@H](Cc1ccccc1)[C@@H](O)CN(Cc1ccc(-c2ccccn2)cc1)NC(=O)[C@@H](NC(=O)OC)C(C)(C)C)C(C)(C)C` [atazanavir]: the Z-average is given as 193 ± 4 nm in data set [1] (particles from stock 5 mg/mL, 1000 rpm, 37 °C) and 460 ± 23 nm in data set [1] (particles from stock 20 mg/mL, 1000 rpm, 37 °C). Besides, the “diffusion coefficient Dp” value in data set [1] (particles from stock 5 mg/mL, 1000 rpm, 37 °C (193 nm), listed as ATZ) is 3.43 ± 0.07 ×10^–8 cm^2/s; in data set [1] (particles from stock 20 mg/mL, 1000 rpm, 37 °C (460 nm), listed as ATZ) it was 1.44 ± 0.07 ×10^–8 cm^2/s. Besides, the pKa in data set [2] (basic) is 4.52,[45] basic. Further, the transmembrane flux is 0.023 ± 0.003 μg/(min·cm^2) in data set [3] (donor ∼20 μg/mL, 150 rpm, no BSA, 37 °C); 0.030 ± 0.003 μg/(min·cm^2) in data set [3] (donor ∼20 μg/mL, 300 rpm, no BSA, 37 °C); 0.041 ± 0.005 μg/(min·cm^2) in data set [3] (donor ∼20 μg/mL, 500 rpm, no BSA, 37 °C); 0.048 ± 0.012 μg/(min·cm^2) in data set [3] (donor ∼40 μg/mL (amorphous solubility), 300 rpm, no BSA, 37 °C); 0.070 ± 0.008 μg/(min·cm^2) in data set [3] (donor ∼40 μg/mL, 500 rpm, no BSA, 37 °C); 0.072 ± 0.019 μg/(min·cm^2) in data set [3] (donor ∼40 μg/mL, 1000 rpm, no BSA, 37 °C). For the same compound, the “donor concentration at which a flux plateau was observed” value in data set [3] (stirring rates equal to or higher than 300 rpm, no BSA) is recorded as “about 150 μg/mL”. In addition, the “glass transition temperature (Tg)” value in data set [4] is 104 °C. Also, the “Tg, wet” value in data set [4] (water saturated amorphous precipitates) is 51 °C. This compound also registered a solubility at 15 min in data set [5] of 37.7 ± 3.2 µg/mL (≈ 53.5 µM).
On to `Cc1cccc(C)c1OCC(=O)N[C@@H](Cc1ccccc1)[C@@H](O)C[C@H](Cc1ccccc1)NC(=O)[C@H](C(C)C)N1CCCNC1=O` [lopinavir], for which the Z-average was 254 ± 3 nm in data set [1] (particles from stock 5 mg/mL, 1000 rpm, 25 °C); 454 ± 10 nm in data set [1] (particles from stock 12 mg/mL, 300 rpm, 25 °C); 839 ± 15 nm in data set [1] (particles from stock 20 mg/mL, 300 rpm, 25 °C). Moreover, the “diffusion coefficient Dp” value was 1.94 ± 0.00 ×10^–8 cm^2/s in data set [1] (particles from stock 5 mg/mL, 1000 rpm, 25 °C (254 nm), listed as LPV); 1.09 ± 0.00 ×10^–8 cm^2/s in data set [1] (particles from stock 12 mg/mL, 300 rpm, 25 °C (454 nm), listed as LPV); 0.59 ± 0.01 ×10^–8 cm^2/s in data set [1] (particles from stock 20 mg/mL, 300 rpm, 25 °C (839 nm), listed as LPV). Moreover, the pKa entry in data set [2] (no reference printed) is “not dissociated at physiological pHs”; in data set [2] (no reference printed, listed as Lopinavir), “not expected to dissociate within physiological pH ranges”. For the same compound, the “Tg, wet” value in data set [6] is 42 °C and 42.2 ± 1.8 °C. For the same compound, in data set [4], the “Tg, dry” value is 69 °C. Further, in data set [4], the “glass transition temperature (Tg)” value was 69 °C. The compound also gave a solubility at 15 min in data set [5] of 19.3 ± 2 µg/mL (≈ 30.7 µM).
Consider `Clc1ccccc1C(c1ccccc1)(c1ccccc1)n1ccnc1` [clotrimazole], for which the pKa in data set [2] (basic) is 5.89,[45] basic. Besides, the “bulk concentration at which a flux plateau was observed” value in data set [3] (150 rpm, 37 °C, 3% BSA) was “around 150 μg/mL”. For the same compound, in data set [4], the “Tg, dry” value was 28,[45] NA ^a °C and the “glass transition temperature (Tg)” value was 28 °C. The compound further yielded a solubility at 15 min in data set [5] of 7.7 ± 0.3 µg/mL (≈ 22.3 µM).
